≈ marks a conversion by molar mass, not a printed value. Where a SMILES comes first, the peptide text is derived from it. [ ]: non-standard residue; d: D form. dOrn = NCCC[C@@H](N)C(=O)O
Legend:
Type in all cases: functional
Acinetobacter baumannii [1] = experiment: Antibacterial activity against Acinetobacter baumannii 649 measured after 24 hrs by microtiter dilution method; details: Acinetobacter baumannii, 649, 24 h
Procedure, shortened: (§1)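 Broth microdilution in Mueller-Hinton (MH) medium. […] Plates were incubated 24 h at 37 °C. MIC was the lowest peptide concentration that inhibited growth, based on three sets of replicates.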

Acinetobacter baumannii [2] = experiment: Antibacterial activity against Acinetobacter baumannii isolate 1001611 measured after 24 hrs by microtiter dilution method; details: isolate 1001611, 24 h; procedure, shortened: as §1
Acinetobacter baumannii [3] = experiment: Antibacterial activity against Acinetobacter baumannii isolate 1007660 measured after 24 hrs by microtiter dilution method; details: isolate 1007660, 24 h; procedure, shortened: as §1
Acinetobacter baumannii [4] = experiment: Antibacterial activity against Acinetobacter baumannii isolate 1021371 measured after 24 hrs by microtiter dilution method; details: isolate 1021371, 24 h; procedure, shortened: as §1
Acinetobacter baumannii [5] = experiment: Antibacterial activity against Acinetobacter baumannii isolate 952654 measured after 24 hrs by microtiter dilution method; details: isolate 952654, 24 h; procedure, shortened: as §1
Acinetobacter baumannii [6] = experiment: Antibacterial activity against Acinetobacter baumannii isolate 9383370 measured after 24 hrs by microtiter dilution method; details: isolate 9383370, 24 h; procedure, shortened: as §1
Acinetobacter baumannii [7] = experiment: Antibacterial activity against Acinetobacter baumannii isolate 961997 measured after 24 hrs by microtiter dilution method; details: isolate 961997, 24 h; procedure, shortened: as §1
Acinetobacter baumannii [8] = experiment: Antibacterial activity against Acinetobacter baumannii isolate 1002956 measured after 24 hrs by microtiter dilution method; details: isolate 1002956, 24 h; procedure, shortened: as §1
Acinetobacter baumannii [9] = experiment: Antibacterial activity against Acinetobacter baumannii isolate 977751 measured after 24 hrs by microtiter dilution method; details: isolate 977751, 24 h; procedure, shortened: as §1
Acinetobacter baumannii [10] = experiment: Antibacterial activity against Acinetobacter baumannii isolate 1035166 measured after 24 hrs by microtiter dilution method; details: isolate 1035166, 24 h; procedure, shortened: as §1
Acinetobacter baumannii [11] = experiment: Antibacterial activity against Acinetobacter baumannii isolate 1010282 measured after 24 hrs by microtiter dilution method; details: isolate 1010282, 24 h; procedure, shortened: as §1
Acinetobacter baumannii [12] = experiment: Antibacterial activity against Acinetobacter baumannii isolate 1010245 measured after 24 hrs by microtiter dilution method; details: isolate 1010245, 24 h; procedure, shortened: as §1
Acinetobacter baumannii [13] = experiment: Antibacterial activity against Acinetobacter baumannii isolate 1017395 measured after 24 hrs by microtiter dilution method; details: isolate 1017395, 24 h; procedure, shortened: as §1
Acinetobacter baumannii [14] = experiment: Antibacterial activity against Acinetobacter baumannii isolate 968886 measured after 24 hrs by microtiter dilution method; details: isolate 968886, 24 h; procedure, shortened: as §1
Acinetobacter baumannii [15] = experiment: Antibacterial activity against Acinetobacter baumannii isolate 964304 measured after 24 hrs by microtiter dilution method; details: isolate 964304, 24 h; procedure, shortened: as §1
Acinetobacter baumannii [16] = experiment: Antibacterial activity against Acinetobacter baumannii isolate 963659 measured after 24 hrs by microtiter dilution method; details: isolate 963659, 24 h; procedure, shortened: as §1
Acinetobacter baumannii [17] = experiment: Antibacterial activity against Acinetobacter baumannii isolate 963618 measured after 24 hrs by microtiter dilution method; details: isolate 963618, 24 h; procedure, shortened: as §1
Acinetobacter baumannii [18] = experiment: Antibacterial activity against Acinetobacter baumannii isolate 1018887 measured after 24 hrs by microtiter dilution method; details: isolate 1018887, 24 h; procedure, shortened: as §1
Acinetobacter baumannii [19] = experiment: Antibacterial activity against Acinetobacter baumannii isolate 1035794 measured after 24 hrs by microtiter dilution method; details: isolate 1035794, 24 h; procedure, shortened: as §1
Acinetobacter baumannii [20] = experiment: Antibacterial activity against Acinetobacter baumannii isolate 981650 measured after 24 hrs by microtiter dilution method; details: isolate 981650, 24 h; procedure, shortened: as §1
Acinetobacter baumannii [21] = experiment: Antibacterial activity against Acinetobacter baumannii isolate 965463 measured after 24 hrs by microtiter dilution method; details: isolate 965463, 24 h; procedure, shortened: as §1
Acinetobacter baumannii [22] = experiment: Antibacterial activity against polymyxin B/colistin-resistant Acinetobacter baumannii M89963 measured after 24 hrs by microtiter dilution method; details: M89963, 24 h; procedure, shortened: as §1
Acinetobacter baumannii [23] = experiment: Antibacterial activity against polymyxin B/colistin-resistant Acinetobacter baumannii M89953 measured after 24 hrs by microtiter dilution method; details: M89953, 24 h; procedure, shortened: as §1
Acinetobacter baumannii [24] = experiment: Antibacterial activity against polymyxin B/colistin-resistant Acinetobacter baumannii M89952 measured after 24 hrs by microtiter dilution method; details: M89952, 24 h; procedure, shortened: as §1
Acinetobacter baumannii [25] = experiment: Antibacterial activity against polymyxin B/colistin-resistant Acinetobacter baumannii M89951 measured after 24 hrs by microtiter dilution method; details: M89951, 24 h; procedure, shortened: as §1
Acinetobacter baumannii [26] = experiment: Antibacterial activity against polymyxin B/colistin-resistant Acinetobacter baumannii M89949 measured after 24 hrs by microtiter dilution method; details: M89949, 24 h; procedure, shortened: as §1
Acinetobacter baumannii [27] = experiment: Antibacterial activity against polymyxin B/colistin-resistant Acinetobacter baumannii M89941 measured after 24 hrs by microtiter dilution method; details: M89941, 24 h; procedure, shortened: as §1

In the case of CC(=O)N[C@H](CCCCN)C(=O)N[C@H](CC(C)C)C(=O)N[C@H](CCCN)C(=O)N[C@H](CO)C(=O)N[C@H](CC(C)C)C(=O)N[C@H](CC(C)C)C(=O)N[C@H](CCCN)C(=O)N[C@@H](C(=O)N[C@H](CC(C)C)C(=O)N[C@H](CO)C(=O)N[C@H](CCCN)C(=O)N[C@H](C)C(=O)N[C@H](C)C(=O)N[C@H](C)C(=O)N[C@H](C)C(=O)N[C@H](C)C(=O)N[C@H](CC(C)C)C(=O)N[C@H](CCCN)C(=O)N[C@@H](C(=O)N[C@H](CC(C)C)C(=O)N[C@H](CC(C)C)C(=O)N[C@H](CCCN)C(=O)N[C@H](C)C(=O)N[C@H](CC(C)C)C(=O)N[C@H](CO)C(=O)N[C@H](CCCN)C(N)=O)[C@H](C)O)[C@H](C)O (Ac-[dK][dL][dOrn][dS][dL][dL][dOrn][dT][dL][dS][dOrn][dA][dA][dA][dA][dA][dL][dOrn][dT][dL][dL][dOrn][dA][dL][dS][dOrn]-NH2), the MIC (Acinetobacter baumannii [1]) is reported as 1.5 µM (≈ 4 µg/mL), the MIC (Acinetobacter baumannii [2]) is reported as 1.5 µM (≈ 4 µg/mL) and the MIC (Acinetobacter baumannii [3]) is reported as 1.5 µM (≈ 4 µg/mL). The MIC (Acinetobacter baumannii [4]) was 1.5 µM (≈ 4 µg/mL), the MIC (Acinetobacter baumannii [5]) was 1.5 µM (≈ 4 µg/mL) and the MIC (Acinetobacter baumannii [6]) was 3 µM (≈ 8 µg/mL). The MIC (Acinetobacter baumannii [7]) was 1.5 µM (≈ 4 µg/mL), the MIC (Acinetobacter baumannii [8]) was 1.5 µM (≈ 4 µg/mL) and the MIC (Acinetobacter baumannii [9]) was 6 µM (≈ 16 µg/mL). The MIC (Acinetobacter baumannii [10]) was 1.5 µM (≈ 4 µg/mL), the MIC (Acinetobacter baumannii [11]) was 1.5 µM (≈ 4 µg/mL) and the MIC (Acinetobacter baumannii [12]) was 1.5 µM (≈ 4 µg/mL). It also gave an MIC (Acinetobacter baumannii [13]) of 3 µM (≈ 8 µg/mL), an MIC (Acinetobacter baumannii [14]) of 3 µM (≈ 8 µg/mL) and an MIC (Acinetobacter baumannii [15]) of 1.5 µM (≈ 4 µg/mL). It also gave an MIC (Acinetobacter baumannii [16]) of 0.7 µM (≈ 1.87 µg/mL), an MIC (Acinetobacter baumannii [17]) of 1.5 µM (≈ 4 µg/mL) and an MIC (Acinetobacter baumannii [18]) of 3 µM (≈ 8 µg/mL). The MIC (Acinetobacter baumannii [19]) was 3 µM (≈ 8 µg/mL), the MIC (Acinetobacter baumannii [20]) was 1.5 µM (≈ 4 µg/mL) and the MIC (Acinetobacter baumannii [21]) was 3 µM (≈ 8 µg/mL). For the same compound, the MIC (Acinetobacter baumannii [22]) was 2.9 µM (≈ 7.74 µg/mL), the MIC (Acinetobacter baumannii [23]) was 1.5 µM (≈ 4 µg/mL) and the MIC (Acinetobacter baumannii [24]) was 1.5 µM (≈ 4 µg/mL). The MIC (Acinetobacter baumannii [25]) was 1.5 µM (≈ 4 µg/mL), the MIC (Acinetobacter baumannii [26]) was 2.9 µM (≈ 7.74 µg/mL) and the MIC (Acinetobacter baumannii [27]) was 2.9 µM (≈ 7.74 µg/mL).

From ChEMBL document CHEMBL4339192, “De Novo Designed Amphipathic α-Helical Antimicrobial Peptides Incorporating Dab and Dap Residues on the Polar Face To Treat the Gram-Negative Pathogen, Acinetobacter baumannii” (J Med Chem, 2019)
